This note sets out measurements from ChEMBL document CHEMBL3877330, “Synthesis and Antitumor Activity Evaluation of a Novel Combi-nitrosourea Prodrug: BGCNU” (ACS Med Chem Lett, 2017).

A short description of series [1]: Potency index, ratio of ACNU IC50 in combination with O6-BG to test compound IC50 for AGT-positive human SF763 cells. Type of series: functional. The method in brief: (§1)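 Survival curves were run in AGT-high human glioma SF763 cells. […] The index is the IC50 of the combination divided by the test compound's IC50.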
Series [2] in a line: n-Octanol/water partition coefficient, log P of the compound at 2 mM by HPLC analysis. It is filed as physicochemical.
A short description of series [3]: Potency index, ratio of BCNU IC50 in combination with O6-BG to test compound IC50 for AGT-positive human SF763 cells. Type of series: functional. The essentials: as §1
Series [4] can be described thus: Potency index, ratio of BCNU IC50 to test compound IC50 for AGT-positive human SF763 cells. Type of series: functional. The method in brief:
(§2)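 Cell survival curves were run in human glioma cells, with SF763 high in AGT and SF126 lacking AGT. IC50 values came from the curves. The index is the IC50 of ACNU or BCNU alone divided by the test compound's IC50.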

Series [5] has as its target T1, Methylated-DNA--protein-cysteine methyltransferase (Homo sapiens) (UniProt P16455).
T1 sequence (whole entry): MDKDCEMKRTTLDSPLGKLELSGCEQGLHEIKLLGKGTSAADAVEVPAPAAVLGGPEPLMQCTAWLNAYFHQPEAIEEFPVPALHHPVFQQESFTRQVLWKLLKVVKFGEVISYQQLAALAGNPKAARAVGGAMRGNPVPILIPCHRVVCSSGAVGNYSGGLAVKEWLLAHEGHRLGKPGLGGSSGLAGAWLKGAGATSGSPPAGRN
The series can be described thus: Inhibition of AGT in human SF767 cells assessed as increase in dG-dC crosslinking incubated for 12 hrs by HPLC-ESI-MS/MS analysis. It is filed as cell-based. The method in brief:
(§3)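 Glioma cells exposed to drug at 0.1, 0.2, 0.4 and 0.6 mM. Genomic DNA then extracted and dG-dC interstrand cross-link levels quantified by HPLC-ESI-MS/MS. Triplicate determinations (n=3) per concentration.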

Series [6] has as its system SF-126. Kind of series: Potency index, ratio of ACNU IC50 to test compound IC50 for AGT-deficient human SF126 cells. Type of series: functional. The method in brief: as §2
The species named for a further series is Bos taurus. Kind of series: Binding affinity to calf thymus DNA assessed as increase in dG-dC crosslinking incubated for 12 hrs under dark condition by HPLC-ESI-MS/MS analysis. The essentials:
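Calf thymus DNA treated directly with drug at 0.1, 0.2, 0.4 and 0.6 mM. dG-dC cross-link levels measured by HPLC-ESI-MS/MS.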

A short description of series [7]: Cytotoxicity against AGT-positive human SF763 cells assessed as reduction in cell viability measured after 24 hrs by CCK8 assay. It is filed as functional, cell-based. Particulars: SF763, 24 h.
The nature of series [8]: Cytotoxicity against AGT-positive human SF767 cells assessed as reduction in cell viability measured after 24 hrs by CCK8 assay. Particulars: SF767, 24 h. Type of series: functional, cell-based. (Tetrazolium assays rely on reduction of a dye to a coloured formazan, in cell work by metabolically active cells.)
Series [9] can be described thus: Cytotoxicity against AGT-deficient human SF126 cells assessed as reduction in cell viability measured after 24 hrs by CCK8 assay. It is filed as functional, cell-based. The conditions noted are these: SF-126, 24 h.
Series [10] concerns the target T1, Methylated-DNA--protein-cysteine methyltransferase (Homo sapiens). Kind of series: Inhibition of AGT in human SF763 cells assessed as increase in dG-dC crosslinking incubated for 12 hrs by HPLC-ESI-MS/MS analysis. It is filed as cell-based. The essentials: as §3
Series [11] has as its system SF-126. The series can be described thus: Binding affinity to DNA in AGT-deficient human SF126 cells assessed as increase in dG-dC crosslinking incubated for 12 hrs by HPLC-ESI-MS/MS analysis. It is filed as cell-based. The method in brief:
as §3

Series [12] in a line: Potency index, ratio of ACNU IC50 to test compound IC50 for AGT-positive human SF763 cells. Type of series: functional. The method in brief:
as §2

Series [13] can be described thus: Cytotoxicity against AGT-deficient human SF126 cells assessed as reduction in cell viability pretreated with O6-BG for 2 hrs followed by addition of compound measured after 24 hrs by CCK8 assay. Type of series: functional, cell-based. The conditions noted are these: SF-126. The method in brief:
(§4)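 Nitrosourea combined with 20 µM O6-BG. Survival curves were generated for the glioma cells across a range of drug concentrations, and IC50 was read from those curves.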

Series [14] in a line: Cytotoxicity against AGT-positive human SF767 cells assessed as reduction in cell viability pretreated with O6-BG for 2 hrs followed by addition of compound measured after 24 hrs by CCK8 assay. It is filed as functional, cell-based. The method in brief:
as §4

Series [15] in a line: Cytotoxicity against AGT-positive human SF763 cells assessed as reduction in cell viability pretreated with O6-BG for 2 hrs followed by addition of compound measured after 24 hrs by CCK8 assay. It is filed as functional, cell-based. The essentials:
as §4

Take `Nc1nc(OCc2ccccc2)c2ncn(CCNC(=O)N(CCCl)N=O)c2n1`: the “Ratio IC50” value in [1] is listed as 17; in [3], 3.3; in series [4] it was 5.8; in the series on SF-126 [6], 7 - 9; in series [12], 27. Further, in series [2], the logP – broadly, the decadic logarithm of the partition coefficient of the neutral form, usually between octanol and water – at 2000 µM was 1.81. Also, the inhibition result in [5] and in series [10] was “Dose-dependent effect” in each case. The Activity entry in the series filed under Bos taurus and in the series on SF-126 [11] was “Dose-dependent effect” each time. Also, the IC50 (commonly the concentration that inhibits the measured activity by half) was 60 µM in series [7], 58 µM in series [8] and 52 µM in series [9].
Regarding `O=NN(CCCl)C(=O)NCCCl` [CARMUSTINE], the IC50 was 55 µM in series [13]; 120 µM in series [14]; 350 µM in series [7]; 130 µM in [8]; 85 µM in [9]; 200 µM in series [15]. The inhibition result in series [5] and in [10] was “Dose-dependent effect” throughout. Moreover, the Activity result in the series filed under Bos taurus and with SF-126 [11] was “Dose-dependent effect” throughout.
Consider `Cc1ncc(CNC(=O)N(CCCl)N=O)c(N)n1` [NIMUSTINE], for which the half-maximal inhibitory concentration (IC50) is 360 µM in series [13]; 400 µM in [14]; 1600 µM in [7]; 570 µM in series [8]; 450 µM in series [9]. The inhibition entry in [5] and in series [10] was “Dose-dependent effect” in each case. Also, the Activity result in the series listed under Bos taurus and in the series with SF-126 [11] was “Dose-dependent effect” throughout.
